Laboratory results reported in ChEMBL document CHEMBL1268809, “Optimisation of 2-cyano-pyrimidine inhibitors of cathepsin K: improving selectivity over hERG” (Bioorg Med Chem Lett, 2010).
Converted amounts (≈) assume the structure as drawn.

Legend:
[1] = biological target: Voltage-gated inwardly rectifying potassium channel KCNH2 (Homo sapiens, UniProt Q12809); test: Displacement of [3H] dofetilide from human ERG channel expressed in HEK293 cells; type: cell-based
[2] = Solubility in pH 7.4 PBS solution; type: physicochemical
Cathepsin K = biological target: T1, Cathepsin K (Homo sapiens, UniProt P43235); test: Inhibition of human recombinant cathepsin K using Z-Phe-Arg-MCA substrate by fluorimetric assay
T1 sequence (P43235 whole entry): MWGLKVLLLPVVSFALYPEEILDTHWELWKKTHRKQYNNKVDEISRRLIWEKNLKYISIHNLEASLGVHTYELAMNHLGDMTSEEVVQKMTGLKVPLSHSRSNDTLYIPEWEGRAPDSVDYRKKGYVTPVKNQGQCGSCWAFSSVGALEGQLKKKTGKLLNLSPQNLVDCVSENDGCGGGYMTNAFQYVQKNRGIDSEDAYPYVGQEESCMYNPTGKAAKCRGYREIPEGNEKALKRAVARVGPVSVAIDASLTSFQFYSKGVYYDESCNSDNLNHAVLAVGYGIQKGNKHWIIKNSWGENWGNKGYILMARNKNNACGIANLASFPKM

Osteoclast = test: Inhibition of bone resorption in rabbit osteoclasts; type: functional, cell-based; settings: Oryctolagus cuniculus
Procathepsin L = Procathepsin L (Homo sapiens, UniProt P07711); test: Inhibition of human recombinant cathepsin L
[3] = Oral bioavailability in cynomolgus monkey at 4.63 mg/kg; settings: in vivo
Cytochrome P450 2C9 = Cytochrome P450 2C9 (Homo sapiens, UniProt P11712); test: Inhibition of CYP2C9; type: ADME
Cytochrome P450 2C19 = Cytochrome P450 2C19 (Homo sapiens, UniProt P33261); test: Inhibition of CYP2C19; type: ADME
Cytochrome P450 3A4 = Cytochrome P450 3A4 (Homo sapiens, UniProt P08684); test: Inhibition of CYP3A4; type: ADME
Cathepsin B = Cathepsin B (Homo sapiens, UniProt P07858); test: Inhibition of human recombinant cathepsin B
[4] = Oral bioavailability in Wistar rat at 10 mg/kg; type: ADME, organism-based; settings: in vivo
Procedure, shortened: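 Wistar rats were dosed iv at 2 mg/kg and po at 10 mg/kg. Oral bioavailability (F, %) was derived from the two routes.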

[5] = Oral bioavailability in Beagle dog at 1.96 mg/kg; settings: in vivo
Cytochrome P450 1A2 = biological target: T2, Cytochrome P450 1A2 (Homo sapiens, UniProt P05177); test: Inhibition of CYP1A2; type: ADME
T2 sequence (P05177 whole entry): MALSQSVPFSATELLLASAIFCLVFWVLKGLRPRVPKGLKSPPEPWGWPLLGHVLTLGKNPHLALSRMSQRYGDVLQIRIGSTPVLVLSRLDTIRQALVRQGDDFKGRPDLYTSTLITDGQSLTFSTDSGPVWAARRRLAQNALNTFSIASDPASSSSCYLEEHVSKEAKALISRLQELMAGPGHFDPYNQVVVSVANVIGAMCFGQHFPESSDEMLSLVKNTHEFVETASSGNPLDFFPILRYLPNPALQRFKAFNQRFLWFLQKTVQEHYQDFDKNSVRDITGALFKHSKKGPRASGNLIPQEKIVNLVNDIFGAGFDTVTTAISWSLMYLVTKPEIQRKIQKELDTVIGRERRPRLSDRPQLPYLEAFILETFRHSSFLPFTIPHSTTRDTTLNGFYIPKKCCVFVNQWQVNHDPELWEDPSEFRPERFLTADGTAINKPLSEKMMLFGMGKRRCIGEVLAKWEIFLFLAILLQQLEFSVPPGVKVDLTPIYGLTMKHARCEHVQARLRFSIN

Cathepsin S = Cathepsin S (Homo sapiens, UniProt P25774); test: Inhibition of human recombinant cathepsin S
[6] = Half life in plasma; type: ADME, cell-free

Chain of Voltage-gated inwardly rectifying potassium channel KCNH2 (Q12809 whole entry): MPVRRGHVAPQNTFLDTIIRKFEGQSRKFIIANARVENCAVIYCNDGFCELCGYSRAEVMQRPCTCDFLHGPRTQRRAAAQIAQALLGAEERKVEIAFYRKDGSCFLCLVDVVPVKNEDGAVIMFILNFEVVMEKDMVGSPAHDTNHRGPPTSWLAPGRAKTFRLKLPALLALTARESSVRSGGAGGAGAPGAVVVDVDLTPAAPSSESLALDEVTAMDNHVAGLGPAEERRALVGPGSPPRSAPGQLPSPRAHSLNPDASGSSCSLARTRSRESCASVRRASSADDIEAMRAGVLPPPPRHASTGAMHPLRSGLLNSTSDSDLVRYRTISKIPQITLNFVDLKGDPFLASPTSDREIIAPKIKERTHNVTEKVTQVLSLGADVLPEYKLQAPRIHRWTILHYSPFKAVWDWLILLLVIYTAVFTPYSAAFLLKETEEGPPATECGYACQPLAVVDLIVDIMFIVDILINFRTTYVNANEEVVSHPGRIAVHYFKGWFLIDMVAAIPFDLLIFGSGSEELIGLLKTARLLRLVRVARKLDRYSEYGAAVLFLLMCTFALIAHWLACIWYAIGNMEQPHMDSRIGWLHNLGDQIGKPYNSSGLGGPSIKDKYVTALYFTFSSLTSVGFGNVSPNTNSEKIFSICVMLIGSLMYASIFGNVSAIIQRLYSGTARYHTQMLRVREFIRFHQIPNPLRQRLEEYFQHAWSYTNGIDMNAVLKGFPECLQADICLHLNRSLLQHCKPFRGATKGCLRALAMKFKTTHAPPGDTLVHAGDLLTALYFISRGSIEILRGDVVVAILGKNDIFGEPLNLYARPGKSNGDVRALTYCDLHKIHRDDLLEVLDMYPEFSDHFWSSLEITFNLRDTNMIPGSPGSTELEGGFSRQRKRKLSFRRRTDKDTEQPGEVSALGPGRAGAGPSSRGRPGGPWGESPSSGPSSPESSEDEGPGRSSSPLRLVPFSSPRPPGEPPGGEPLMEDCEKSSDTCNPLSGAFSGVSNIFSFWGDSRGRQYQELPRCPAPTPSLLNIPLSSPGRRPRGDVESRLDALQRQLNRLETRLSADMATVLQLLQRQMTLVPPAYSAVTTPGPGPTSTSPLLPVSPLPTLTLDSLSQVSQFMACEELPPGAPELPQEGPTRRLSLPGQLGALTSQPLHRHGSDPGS
Chain of Cytochrome P450 2C9 (P11712 whole entry): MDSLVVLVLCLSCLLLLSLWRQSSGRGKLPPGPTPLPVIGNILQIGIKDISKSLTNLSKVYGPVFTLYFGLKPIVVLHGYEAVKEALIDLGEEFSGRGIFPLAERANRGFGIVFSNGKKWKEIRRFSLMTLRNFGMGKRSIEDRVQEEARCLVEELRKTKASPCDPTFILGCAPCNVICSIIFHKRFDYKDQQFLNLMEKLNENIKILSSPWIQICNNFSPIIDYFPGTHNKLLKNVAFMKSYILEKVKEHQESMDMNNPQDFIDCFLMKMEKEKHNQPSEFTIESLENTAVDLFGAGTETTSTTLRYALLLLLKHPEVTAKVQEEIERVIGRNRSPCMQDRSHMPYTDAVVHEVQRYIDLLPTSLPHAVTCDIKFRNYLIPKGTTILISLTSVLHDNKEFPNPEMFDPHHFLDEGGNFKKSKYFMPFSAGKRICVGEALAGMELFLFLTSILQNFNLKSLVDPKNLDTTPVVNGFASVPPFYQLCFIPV
Chain of Cytochrome P450 3A4 (P08684 whole entry): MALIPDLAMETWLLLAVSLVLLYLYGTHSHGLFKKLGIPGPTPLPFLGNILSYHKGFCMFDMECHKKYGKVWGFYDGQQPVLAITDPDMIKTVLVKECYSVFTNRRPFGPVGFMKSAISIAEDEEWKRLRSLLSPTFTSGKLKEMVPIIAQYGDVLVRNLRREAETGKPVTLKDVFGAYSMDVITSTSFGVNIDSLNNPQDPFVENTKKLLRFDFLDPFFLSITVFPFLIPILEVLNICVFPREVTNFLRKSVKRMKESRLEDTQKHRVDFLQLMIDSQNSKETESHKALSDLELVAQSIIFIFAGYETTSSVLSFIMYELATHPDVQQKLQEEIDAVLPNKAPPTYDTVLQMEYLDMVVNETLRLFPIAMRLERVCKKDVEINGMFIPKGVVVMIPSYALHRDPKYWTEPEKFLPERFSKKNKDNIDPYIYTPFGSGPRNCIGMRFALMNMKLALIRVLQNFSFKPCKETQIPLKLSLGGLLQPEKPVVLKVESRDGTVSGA
Chain of Cathepsin S (P25774 whole entry): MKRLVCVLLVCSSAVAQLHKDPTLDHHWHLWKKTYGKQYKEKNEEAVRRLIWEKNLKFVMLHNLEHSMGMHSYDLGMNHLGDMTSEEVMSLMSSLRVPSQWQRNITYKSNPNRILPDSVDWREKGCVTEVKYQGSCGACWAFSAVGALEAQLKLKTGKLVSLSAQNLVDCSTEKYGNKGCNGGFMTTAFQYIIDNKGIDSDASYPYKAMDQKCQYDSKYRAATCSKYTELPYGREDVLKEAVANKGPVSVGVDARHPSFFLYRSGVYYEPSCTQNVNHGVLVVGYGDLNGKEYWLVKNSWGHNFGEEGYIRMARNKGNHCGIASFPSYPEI
Chain of Cytochrome P450 2C19 (P33261 whole entry): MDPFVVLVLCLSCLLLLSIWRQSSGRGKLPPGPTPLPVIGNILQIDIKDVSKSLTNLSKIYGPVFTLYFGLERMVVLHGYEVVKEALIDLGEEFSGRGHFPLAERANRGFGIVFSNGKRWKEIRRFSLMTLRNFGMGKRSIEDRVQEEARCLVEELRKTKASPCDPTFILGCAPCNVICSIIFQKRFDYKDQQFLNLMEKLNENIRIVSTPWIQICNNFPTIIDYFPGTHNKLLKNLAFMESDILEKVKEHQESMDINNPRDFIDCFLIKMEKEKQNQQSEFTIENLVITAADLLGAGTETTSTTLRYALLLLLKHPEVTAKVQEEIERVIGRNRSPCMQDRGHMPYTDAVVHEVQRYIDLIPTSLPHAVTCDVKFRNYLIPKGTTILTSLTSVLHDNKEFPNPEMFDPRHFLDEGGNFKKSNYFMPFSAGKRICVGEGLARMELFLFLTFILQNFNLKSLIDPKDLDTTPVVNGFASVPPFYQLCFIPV
Chain of Procathepsin L (P07711 whole entry): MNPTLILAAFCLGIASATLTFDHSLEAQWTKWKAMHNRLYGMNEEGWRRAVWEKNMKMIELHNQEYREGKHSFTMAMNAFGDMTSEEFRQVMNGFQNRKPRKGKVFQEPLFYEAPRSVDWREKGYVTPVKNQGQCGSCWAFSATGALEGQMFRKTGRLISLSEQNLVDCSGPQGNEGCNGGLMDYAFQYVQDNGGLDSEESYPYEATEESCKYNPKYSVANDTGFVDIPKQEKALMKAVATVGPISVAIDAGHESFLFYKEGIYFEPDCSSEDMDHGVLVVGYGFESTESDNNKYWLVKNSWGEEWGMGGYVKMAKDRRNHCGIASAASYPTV

Compound | IC50 (Cathepsin K) [nM] | Ki [1] [nM] | also measured
N#Cc1nc(CCCN2CCCCC2)cc(-c2cccc(C(F)(F)F)c2)n1 |  | 160 | solubility [2]: 60 µg/mL (≈ 160 µM)
CCCc1cc(-c2cc(C(=O)N(CCN(C)C)Cc3ccccc3)cc(C(F)(F)F)c2)nc(C#N)n1 |  | 120 | 
N#Cc1nc(CCCNCC(F)(F)F)cc(-c2cccc(C(F)(F)F)c2)n1 | 30 | 500 | 
COCCNCCCc1cc(-c2cccc(C(F)(F)F)c2)nc(C#N)n1 | 10 | 560 | 
N#Cc1nc(CCCN2CCC(O)CC2)cc(-c2cccc(C(F)(F)F)c2)n1 |  | 1120 | 
N#Cc1nc(CCCNc2ccccn2)cc(-c2cccc(C(F)(F)F)c2)n1 | 3 |  | 
N#Cc1nc(CCCNCC(=O)O)cc(-c2cccc(C(F)(F)F)c2)n1 |  | > 10000 | 
N#Cc1nc(CCCNCc2nnn[nH]2)cc(-c2cccc(C(F)(F)F)c2)n1 | 11 | > 10000 | IC50 (Osteoclast): 1640 nM
N#Cc1nc(CCCNCC(N)=O)cc(-c2cccc(C(F)(F)F)c2)n1 |  | 3980 | 
CC(C)(NCCCc1cc(-c2cccc(C(F)(F)F)c2)nc(C#N)n1)C(N)=O |  |  | IC50 (Procathepsin L): > 10000 nM; bioavailability [3]: 57%; IC50 (Cytochrome P450 2C9): > 35000 nM; IC50 (Cytochrome P450 2C19): > 35000 nM; IC50 (Cytochrome P450 3A4): > 35000 nM; IC50 (Cathepsin B): 2510 nM; bioavailability [4]: 29%; bioavailability [5]: 29%; solubility [2]: 393 µg/mL (≈ 1000 µM); IC50 (Cytochrome P450 1A2): > 35000 nM; IC50 (Cathepsin S): 16 nM
N#Cc1nc(CCCNC2(C(N)=O)CC2)cc(-c2cccc(C(F)(F)F)c2)n1 |  | 1580 | 
N#Cc1nc(CCCNC2(C(N)=O)CCC2)cc(-c2cccc(C(F)(F)F)c2)n1 |  | 2510 | 
CCCc1cc(-c2cc(C(F)(F)F)ccc2C(=O)N(C)C)nc(C#N)n1 | 427 |  | 
CCCc1cc(-c2cc(C(=O)N(C)C)cc(C(F)(F)F)c2)nc(C#N)n1 |  | > 10000 | 
CCCc1cc(-c2cc(C(=O)N(C)CCN(C)C)cc(C(F)(F)F)c2)nc(C#N)n1 |  | 710 | 
CCCc1cc(-c2cc(C(=O)N(C)Cc3ccccc3)cc(C(F)(F)F)c2)nc(C#N)n1 | 9 |  | 

Now from value to compound, other results behind:

IC50 (Cathepsin K) [nM] | Compound | Ki [1] [nM] | also measured
10 | CN1CCN(CCCc2cc(-c3cccc(C(F)(F)F)c3)nc(C#N)n2)CC1 |  | 
9 | N#Cc1nc(CCCN2CCOCC2)cc(-c2cccc(C(F)(F)F)c2)n1 | 320 | 
5 | N#Cc1nc(CCCNC2(C(N)=O)CCOCC2)cc(-c2cccc(C(F)(F)F)c2)n1 | > 10000 | half-life [6]: > 2.5 h
13 | N#Cc1nc(CCCN2CCOC[C@H]2C(N)=O)cc(-c2cccc(C(F)(F)F)c2)n1 | > 10000 | half-life [6]: > 2.5 h
166 | N#Cc1nc(CCC(=O)O)cc(-c2cccc(C(F)(F)F)c2)n1 | > 10000 | 
389 | CCC(CC)NC(=O)CCc1cc(-c2cccc(C(F)(F)F)c2)nc(C#N)n1 |  | 
6 | CNCCCc1cc(-c2cccc(C(F)(F)F)c2)nc(C#N)n1 |  | 
